Assay results taken from ChEMBL document CHEMBL1153793, “New pyridone, thioxopyridine, pyrazolopyridine and pyridine derivatives that modulate inflammatory mediators in stimulated RAW 264.7 murine macrophage” (Eur J Med Chem, 2009).
Calls of active or inactive are those of the source. The rule behind the calls is not given here.

Key:
RAW264.7 [1] = test: Effect on inflammatory mediators in LPS-stimulated mouse RAW264.7 cells assessed as TNF-alpha accumulation at 20 uM after 24 hrs by ELISA; type: functional
Procedure, shortened: (§1)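 RAW 264.7 given 20 µM compound for 24 h, alone or together with LPS at 1 µg/ml. TNF-α and PGE2 in harvested supernatants quantified with commercial ELISA kits per manufacturer; four repeats, means reported.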

RAW264.7 [2] = test: Effect on inflammatory mediators in mouse RAW264.7 cells assessed as nitrite accumulation at 20 uM after 24 hrs by Griess assay; type: functional
Procedure, shortened: (§2)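 Cells in phenol red-free RPMI-1640 with 10% FBS treated 24 h with 20 µM compound, with or without LPS (1 µg/ml). Supernatant mixed 1:1 with Griess reagent for 10 min, A550 read against a sodium nitrite standard curve, then normalised to BCA protein.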

RAW264.7 [3] = test: Effect on inflammatory mediators in LPS-stimulated mouse RAW264.7 cells assessed as COX-2 accumulation at 20 uM after 24 hrs by dot immunoblotting; type: functional
Procedure, shortened: (§3)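 Cells treated 24 h with 20 µM compound, with or without LPS (1 µg/ml). 20 µg soluble lysate protein dot-blotted onto nitrocellulose and probed with rabbit anti-mouse COX-2 or 5-LO, HRP anti-rabbit secondary and OPD colour. Intensity normalised to β-actin dots; four repeats.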

RAW264.7 [4] = test: Effect on inflammatory mediators in LPS-stimulated mouse RAW264.7 cells assessed as PGE2 accumulation at 20 uM after 24 hrs by ELISA; type: functional; procedure, shortened: as §1
[5] = Peroxyl radical scavenging activity assessed as trolox equivalents at 1 uM by ORAC assay
Procedure, shortened: (§4)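 β-Phycoerythrin fluorescence decay followed kinetically for 2 h at 37 °C with 1 µM compound, against peroxyl and hydroxyl radicals. One ORAC unit = net protection given by 1.0 µM Trolox.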

RAW264.7 [6] = test: Effect on inflammatory mediators in mouse RAW264.7 cells assessed as PGE2 accumulation at 20 uM after 24 hrs by ELISA; type: functional; procedure, shortened: as §1
RAW264.7 [7] = test: Effect on inflammatory mediators in mouse RAW264.7 cells assessed as COX-2 accumulation at 20 uM after 24 hrs by dot immunoblotting; type: functional; procedure, shortened: as §3
[8] = Hydroxyl radical scavenging activity assessed as trolox equivalents at 1 uM by ORAC assay; type: functional; procedure, shortened: as §4
[9] = Antioxidant activity assessed as superoxide radical scavenging activity; type: functional
Procedure, shortened: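 Non-cellular assay; superoxide generated by oxidation of 50 µM hypoxanthine with 12 mU xanthine oxidase. Scavenging followed as the rate of nitroblue tetrazolium reduction to formazan. SC50 taken from dose-dependent curves of serial dilutions; superoxide dismutase as standard inhibitor.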

RAW264.7 [10] = test: Effect on inflammatory mediators in mouse RAW264.7 cells assessed as TNF-alpha accumulation at 20 uM after 24 hrs by ELISA; type: functional; procedure, shortened: as §1
RAW264.7 [11] = test: Effect on inflammatory mediators in LPS-stimulated mouse RAW264.7 cells assessed as 5-LO accumulation at 20 uM after 24 hrs by dot immunoblotting; type: functional; procedure, shortened: as §3
RAW264.7 [12] = test: Induction of phagocytosis in mouse RAW264.7 cells assessed as phagocytic activity against FITC-zymosan after 1 hr by fluorimetry; type: functional, cell-based
Procedure, shortened: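 Cells at 1×10^5/well in phenol red-free RPMI-1640 rested 24 h, then given compound for 1 h. FITC-zymosan added for a further 1 h; cells washed three times and lysed with Triton X-100. Fluorescence read at 485/530 nm and expressed relative to untreated cells (100%).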

RAW264.7 [13] = test: Effect on inflammatory mediators in mouse RAW264.7 cells assessed as 5-LO accumulation at 20 uM after 24 hrs by dot immunoblotting; type: functional; procedure, shortened: as §3
RAW264.7 [14] = test: Cytotoxicity against mouse RAW264.7 cells assessed as cell viability after 24 hrs by MTT assay; type: cell-based; details: RAW264.7, 24 h, in the assay text read “MTT assay” for “ultra gel clot assay”
Procedure, shortened: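 RAW 264.7 macrophages (5×10^4 cells/well) exposed 24 h at 37 °C to a range of compound concentrations, then read by MTT reduction to formazan, solubilised in acidic isopropanol. Viability expressed as mean % of untreated cells (n = 4); 1000 U/ml M-CSF as positive control. IC50 derived.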

RAW264.7 [15] = test: Effect on inflammatory mediators in LPS-stimulated mouse RAW264.7 cells assessed as nitrite accumulation at 20 uM after 24 hrs by Griess assay; type: functional; procedure, shortened: as §2
RAW264.7 [16] = test: Effect on mouse RAW264.7 cell function assessed as FITC-LPS binding to macrophage after 15 mins by fluorimetry; type: functional, cell-based
Procedure, shortened: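 5×10^5 RAW 264.7 cells pre-incubated 15 min at 37 °C with compound in RPMI-1640 plus 10% FBS as the CD14/LBP source. FITC-LPS (200 ng/ml) then added for 1 h. After PBS wash, fluorescence read at ex 485/em 530 nm and median fluorescence intensity reported.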

RAW264.7 [17] = test: Effect on inflammatory mediators in mouse RAW264.7 cells assessed as TNF-alpha accumulation at 20% IC50 after 24 hrs by ELISA; type: functional
RAW264.7 [18] = test: Effect on inflammatory mediators in LPS-stimulated mouse RAW264.7 cells assessed as PGE2 accumulation at 20% IC50 after 24 hrs by ELISA; type: functional
RAW264.7 [19] = test: Effect on inflammatory mediators in LPS-stimulated mouse RAW264.7 cells assessed as nitrite accumulation at 20% IC50 after 24 hrs by Griess assay; type: functional
RAW264.7 [20] = test: Effect on inflammatory mediators in mouse RAW264.7 cells assessed as 5-LO accumulation at 20% IC50 after 24 hrs by dot immunoblotting; type: functional
Procedure, shortened: (§5)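 20 µg lysate protein dot-blotted, probed with anti-mouse COX-2 or 5-LO, detected by HRP/OPD and normalised to β-actin.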

RAW264.7 [21] = test: Effect on inflammatory mediators in LPS-stimulated mouse RAW264.7 cells assessed as TNF-alpha accumulation at 20% IC50 after 24 hrs by ELISA; type: functional
RAW264.7 [22] = test: Effect on inflammatory mediators in LPS-stimulated mouse RAW264.7 cells assessed as COX-2 accumulation at 20% IC50 after 24 hrs by dot immunoblotting; type: functional; procedure, shortened: as §5
RAW264.7 [23] = test: Effect on inflammatory mediators in LPS-stimulated mouse RAW264.7 cells assessed as 5-LO accumulation at 20% IC50 after 24 hrs by dot immunoblotting; type: functional; procedure, shortened: as §5
RAW264.7 [24] = test: Effect on inflammatory mediators in mouse RAW264.7 cells assessed as PGE2 accumulation at 20% IC50 after 24 hrs by ELISA; type: functional
RAW264.7 [25] = test: Effect on inflammatory mediators in mouse RAW264.7 cells assessed as COX-2 accumulation at 20% IC50 after 24 hrs by dot immunoblotting; type: functional; procedure, shortened: as §5
RAW264.7 [26] = test: Effect on inflammatory mediators in mouse RAW264.7 cells assessed as nitrite accumulation at 20% IC50 after 24 hrs by Griess assay; type: functional

SMILES | Activity (RAW264.7 [1]) [pg] | Activity (RAW264.7 [2]) [nmol] | Activity (RAW264.7 [3]) [%] | Activity (RAW264.7 [4]) [pg] | Activity [5] | Activity (RAW264.7 [6]) [pg] | Activity (RAW264.7 [7]) [%] | Activity [8] | SC50 [9] [µg/mL] | Activity (RAW264.7 [10]) [pg] | Activity (RAW264.7 [11]) [%] | Activity (RAW264.7 [12]) | Activity (RAW264.7 [13]) [%] | IC50 (RAW264.7 [14]) [µM] | Activity (RAW264.7 [15]) [nmol] | Activity (RAW264.7 [16]) | other results
N#Cc1c(-c2c[nH]c3ccccc23)cc(-c2ccc3c(c2)CCCC3)[nH]c1=O | 5100.15 | 16.25 | 82.4 | 3210.3 | 0.35 | 32.63 | 16.3 | 0.21 | 78.5 | 88.44 | 82.3 | Active | 23.5 | > 100 | 505.75 | – | –
CC(C)c1ccc(-c2cc(-c3ccc4c(c3)CCCC4)[nH]c(=S)c2C#N)cc1 | 1458.16 | 12.66 | 36.7 | 1843.42 | 4.32 | 41.84 | 18.2 | 5.41 | 10.2 | 101.5 | 31.6 | Active | 14.2 | > 100 | 25.58 | Active | –
COc1ccc(-c2cc(-c3ccc4c(c3)CCCC4)nc3[nH]nc(N)c23)cc1OC | 4185.85 | 10.53 | 63.7 | 3415.23 | 1.92 | 28.6 | 15.7 | 5.85 | > 100 | 94.88 | 81.8 | – | 24 | > 50 | 145.67 | – | –
COc1ccc(-c2cc(-c3ccc4c(c3)CCCC4)nc(Cl)c2C#N)cc1OC | 5716.66 | 512.35 | 88.7 | 3325.87 | 0.61 | 38.33 | 36.6 | 0.35 | 87.9 | 810.75 | 84.5 | inactive | 25.3 | > 50 | 766.85 | inactive | –
COc1ccc(-c2cc(-c3ccc4c(c3)CCCC4)[nH]c(=S)c2C#N)cc1OC | – | – | – | – | 0.9 | – | – | 0.85 | 65.4 | – | – | – | – | 29.4 | – | – | Activity (RAW264.7 [17]): 79.18 pg; Activity (RAW264.7 [18]): 3309.3 pg; Activity (RAW264.7 [19]): 380.12 nmol; Activity (RAW264.7 [20]): 18.3%; Activity (RAW264.7 [21]): 4652.4 pg; Activity (RAW264.7 [22]): 72.8%; Activity (RAW264.7 [23]): 85.4%; Activity (RAW264.7 [24]): 28.66 pg; Activity (RAW264.7 [25]): 12.3%; Activity (RAW264.7 [26]): 8.58 nmol
COc1ccc(-c2cc(-c3ccc4c(c3)CCCC4)[nH]c(=O)c2C#N)cc1OC | 3860.25 | 14.8 | 76.3 | 3120.45 | 0.41 | 30.35 | 14.6 | 0.54 | > 100 | 69.56 | 92.1 | – | 15.8 | > 100 | 355.78 | – | –
CC(C)c1ccc(-c2cc(-c3ccc4c(c3)CCCC4)nc3[nH]nc(N)c23)cc1 | 1925.78 | 5.62 | – | 2974.23 | 2.45 | 32.21 | – | 2.28 | 21.9 | 105.6 | – | Active | – | > 50 | 62.42 | Active | –
CC(C)c1ccc(-c2cc(-c3ccc4c(c3)CCCC4)nc(NCc3ccccc3)c2C#N)cc1 | 6325.08 | 614.63 | 97.3 | 3222.55 | 1.34 | 48.3 | 53.2 | 1.01 | 77.6 | 1890.16 | 88.7 | – | 29.8 | > 50 | 922.5 | inactive | –
COc1ccc(-c2cc(-c3ccc4c(c3)CCCC4)nc(OCC(=O)NCc3ccccc3)c2C#N)cc1OC | 854.16 | 26.65 | 73.3 | 2018.96 | 3.56 | 53.1 | 23.7 | 2.31 | 19.9 | 116.8 | 77.4 | inactive | 18.9 | – | 155.25 | inactive | –
COc1ccc(-c2cc(-c3ccc4c(c3)CCCC4)nc(OCC(=O)NN)c2C#N)cc1OC | 4924.22 | 1.34 | 71.3 | 3111.94 | 5.12 | 25.6 | 10.2 | 5.84 | 8.67 | 124.68 | 83.2 | – | 13.8 | 3.1 | 78.54 | – | –
N#Cc1c(-c2c[nH]c3ccccc23)cc(-c2ccc3c(c2)CCCC3)[nH]c1=S | 4925.35 | 15.5 | 59.8 | 3005.3 | 6.13 | 49.82 | 28.1 | 4.2 | 4.22 | 75.4 | 69.4 | – | 23.8 | > 100 | 480.05 | – | –
CC(C)c1ccc(-c2cc(-c3ccc4c(c3)CCCC4)[nH]c(=O)c2C#N)cc1 | 1255.6 | 8.51 | 42.7 | 2105.3 | 0.75 | 40.13 | 21.4 | 0.92 | 85.4 | 91.67 | 25.1 | Active | 20.3 | > 100 | 32.55 | Active | –
